Published values from different studies.
Compare with care: the assays were run in different laboratories.
Target: Ephrin type-B receptor 6 (EPHB6, Homo sapiens, UniProt O15197)
Sequence (O15197 32-1021, as in one of the studies): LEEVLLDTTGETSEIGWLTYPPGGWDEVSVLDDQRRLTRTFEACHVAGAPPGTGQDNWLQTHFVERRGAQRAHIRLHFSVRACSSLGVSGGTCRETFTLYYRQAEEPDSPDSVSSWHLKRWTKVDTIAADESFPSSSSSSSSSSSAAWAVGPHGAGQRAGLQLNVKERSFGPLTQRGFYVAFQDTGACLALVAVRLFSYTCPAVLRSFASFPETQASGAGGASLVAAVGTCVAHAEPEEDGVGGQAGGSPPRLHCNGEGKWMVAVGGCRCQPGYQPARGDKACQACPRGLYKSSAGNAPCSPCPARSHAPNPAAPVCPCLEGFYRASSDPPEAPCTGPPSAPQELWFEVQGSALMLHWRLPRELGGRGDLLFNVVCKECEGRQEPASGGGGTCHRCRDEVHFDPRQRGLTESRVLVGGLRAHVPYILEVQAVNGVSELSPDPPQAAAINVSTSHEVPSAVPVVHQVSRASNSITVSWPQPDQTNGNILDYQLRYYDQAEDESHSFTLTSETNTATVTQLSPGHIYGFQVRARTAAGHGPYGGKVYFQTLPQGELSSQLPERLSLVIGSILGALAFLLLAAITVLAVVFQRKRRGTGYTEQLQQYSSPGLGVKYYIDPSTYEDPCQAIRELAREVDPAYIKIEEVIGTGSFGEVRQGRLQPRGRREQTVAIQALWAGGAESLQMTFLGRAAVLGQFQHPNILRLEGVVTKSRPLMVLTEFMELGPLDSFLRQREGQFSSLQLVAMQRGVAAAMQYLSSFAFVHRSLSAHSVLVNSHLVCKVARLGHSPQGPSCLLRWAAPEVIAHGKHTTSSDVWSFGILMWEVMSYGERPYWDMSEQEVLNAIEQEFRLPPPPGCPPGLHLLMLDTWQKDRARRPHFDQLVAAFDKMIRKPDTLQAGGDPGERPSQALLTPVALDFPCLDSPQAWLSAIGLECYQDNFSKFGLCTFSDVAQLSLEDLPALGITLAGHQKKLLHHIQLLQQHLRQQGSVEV

Compound | test | conditions | remaining binding [%]
CC1CCCN1c1nccc(-c2cnn3ncccc23)n1 (stereo not shown) | binding | 1 µM | 82
O=C(O)[C@@H]1[C@@H](Cn2nnc3ccccc3c2=O)CC[C@H]1C(=O)c1ccc(OCCC2CCOCC2)cc1 | cell-free assay, competition with immobilised ligand | 1 µM | 100
C[C@H]1CCN(c2nccc(-c3cnn4ncccc34)n2)C1 | binding | 1 µM | 85
CNC(=O)[C@@H]1CC[C@@H](n2c(-c3ccc4cnccc4c3)nc3ccc(C(=O)NCc4cccc(C(N)=O)c4)cc32)C1 | binding, competition with immobilised ligand | 1 µM | 100
Nc1ncc2c(n1)-c1c([nH]c3ccc(C#CC4CC4)cc13)CCCC2 | binding, competition with immobilised ligand | 1 µM | 84
N[C@H]1CCN(c2nccc(-c3cnn4ncccc34)n2)C1 | binding | 1 µM | 56
C[C@H](NC(=O)c1cnc2n1[C@](C)(Cc1ccc(C#N)cc1)C(=O)N2c1cc(Cl)c(F)c(Cl)c1)C(=O)NC1(c2ccccn2)CC1 | cell-free assay, competition with immobilised ligand | 1 µM | 100
COc1ccnn2ncc(-c3ccnc(N(C)C)n3)c12 | binding | 1 µM | 27
O=C(NCC1CCOCC1)c1n[nH]cc1NC(=O)c1c(F)cccc1F | binding, competition with immobilised ligand | 1 µM | 91
CCN1CCN(Cc2ccc(C(=O)Nc3ccc(C)c(Oc4ccc5c(c4)CC(=O)N5)c3)cc2C(F)(F)F)CC1 | binding, competition with immobilised ligand | 1 µM | 91
C[C@@H]1CN(c2cc(-c3n[nH]c4ccc(OC5(C)CC5)cc34)ncn2)C[C@H](C)O1 | cell-free assay, competition with immobilised ligand | 0.1 µM | 91
O=C(NCCCN1CCOCC1)c1ccc(Nc2ncc(Cl)c(-c3ccc(Cl)s3)n2)cc1 | binding, competition with immobilised ligand | 1 µM | 13
CN(CCCC(F)(F)F)c1nccc(-c2cnn3ncccc23)n1 | binding | 1 µM | 100
O=C(c1ccc(Nc2nccc(-c3cc4ccccc4s3)n2)cc1)N1CCC(N2CCCC2)CC1 | binding, competition with immobilised ligand | 1 µM | 2.5
CN(c1ccnc(CNc2nc(Nc3ccc4c(c3)CC(=O)N4)ncc2C(F)(F)F)n1)S(C)(=O)=O | cell-free assay, competition with immobilised ligand | 1 µM | 54
Cc1cnn2ncc(-c3ccnc(N(C)C)n3)c2c1 | binding | 1 µM | 80
Cc1nc(N2CC[C@@H](O)C2)ncc1-c1cc(C(F)(F)F)cc2[nH]ncc12 | binding, competition with immobilised ligand | 1 µM | 36
O=C(NCCCN1CCOCC1)c1ccc(Nc2nccc(-c3cc4ccccc4s3)n2)cc1 | binding, competition with immobilised ligand | 1 µM | 18
C[C@@]1(Cc2ccc(C#N)cc2)C(=O)N(c2cc(Cl)cc(Cl)c2)c2ncc(C(=O)NC3(c4nc(C5CCC5)no4)CC3)n21 | cell-free assay, competition with immobilised ligand | 1 µM | 100
F[C@@H]1CCN(c2nccc(-c3cnn4ncccc34)n2)C1 | binding | 1 µM | 100
CS(=O)(=O)N1CCCC(NC(=O)[C@H](CCC2CCCCC2)NC(=O)c2ccc(CNC(=O)c3cnc4ccccn34)cc2)C1 (stereo partly shown) | cell-free assay, competition with immobilised ligand | 0.1 µM | 98
C=CC(=O)N1CCC(C(=O)NCC(=O)N2CCN(c3nc(-c4cnc(N)nc4C(F)F)nc(N4CCOCC4)n3)CC2)CC1 | binding, competition with immobilised ligand | 1 µM | 65
